# Published values pooled from the literature.
# Compare with care: the assays were run in different laboratories.
# Target: Mu-type opioid receptor (OPRM1, Homo sapiens, UniProt P35372)
SMILES,assay,system,conditions,measurement,result
COc1ccc2c(c1)O[C@H](c1ccc(OC)c(OC)c1)C[C@@H]2NC(=O)C1(c2ccc3c(c2)OC(F)(F)O3)CC1,cell-free assay,,10 µM,inhibition,6.01%
Nc1ncc(-c2nc(N3CCOCC3)nc(N3CCOCC3)n2)c(C(F)F)n1,"cell-free assay, radioligand",,10 µM,remaining signal,104%
CC(C)N1CCC[C@H]1CNC(=O)c1cn(C2CCCC2)c(=O)c2c1c1ccccc1n2C,"ligand displacement, radioligand",,10 µM,inhibition,5%
COc1ccsc1CNCC[C@@]1(c2ccccn2)CCOC2(CCCC2)C1,"β-arrestin recruitment, agonist",,,Emax,< 50%
CC1=C(C#N)C(c2ccc3[nH]nc(C)c3c2)C(C#N)=C(C)N1,ligand displacement,,10 µM,inhibition,2.64%
CCCCC/C=C\C/C=C\C/C=C\C/C=C\CCCC(=O)O,"ligand displacement, radioligand",,"10 µM, cell membranes",inhibition,80%
COc1ccsc1CNCC[C@@]1(c2ccccn2)CCOC2(CCCC2)C1,"β-arrestin recruitment, agonist",HEK-293T,,Emax,< 5%
COCc1c(-c2cc3cc(C)cc(OC)c3s2)c2c(N)ncnn2c1CN1CCNC(=O)C1,"ligand displacement, radioligand",,10 µM,inhibition,31%
CC[C@@H]1CN2CC[C@@]3(O)C(=Nc4cccc(OC)c43)[C@@H]2C[C@@H]1/C(=C\OC)C(=O)OC,"β-arrestin recruitment, agonist",,,Emax,< 50%
CC1(C)SSC(C)(C)[C@@H](NC(=O)[C@@H](N)Cc2ccc(O)cc2)C(=O)NCC(=O)N[C@@H](Cc2ccccc2)C(=O)N2CCN(CC2)C(=O)[C@H](Cc2ccccc2)NC(=O)CNC(=O)[C@@H]1NC(=O)[C@@H](N)Cc1ccc(O)cc1,"cAMP, agonist, luciferase",HEK293,,Emax,86%
CN1CCN(c2cc(-c3ccncc3)c(-c3ccc4ccccc4c3)nn2)CC1,"calcium signal, agonist",OPRM1,12.5 µM,activation,0.3%
Clc1ccc2c(C3CCN(CCc4c[nH]c5ccccc45)CC3)c[nH]c2c1,"ligand displacement, radioligand",,10 µM,inhibition,93%
C[C@H](C(=O)N[C@H]1COc2ccccc2[C@@H]1S(C)(=O)=O)c1ccc(F)cc1,ligand displacement,,10 µM,inhibition,-8%
CN(C)C(=O)Cn1cc(-c2nc(C3(c4ccc(-c5cnc(N)nc5)cc4)CC3)no2)cn1,cell-free assay,,10 µM,inhibition,12.6%
c1ccc(C(NCCNC(c2ccccc2)c2ccccc2)c2ccccc2)cc1,ligand displacement,,10 µM,inhibition,21%
CCN(CC)CCCC[C@H](NC(=O)[C@H](CC(C)C)NC(=O)[C@H](C)NC(=O)[C@H](Cc1ccccc1)NC(=O)c1ccc(C(C)(C)C)cc1)C(=O)N[C@@H](CO)C(=O)OC,"ligand displacement, radioligand",,10 µM,remaining binding,48.6%
